Screens deposited in PubChem BioAssay by several laboratories.
Most compounds without a hit are left out; they make up all but 2.6% or so of the library.
MC4R antagonist = MC4R antagonists of cAMP signaling, primary screen, cell-based, TR-FRET, antagonist arm of biased-ligand search. Melanocortin receptor 4 (Homo sapiens), P32245. MC4R-expressing cells, MTII-stimulated cAMP, LANCE TR-FRET. inhibition, % at 6.5 µM. 360,000 tested, 0.48% active. AID 540295, 2011;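 active = inhibition above its plate's cutoff, the mean of tested wells on that plate plus 3 SD, cut at about 29% in these data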;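 note: 0% = Melanotan II alone and 100% = Melanotan II plus saturating MCL0020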
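Assay system: U2OS cells stably expressing human melanocortin 4 receptor (MC4R) / Dosing: 6.5 µM / Timing: compound 30 min, challenge 1 h, detection 1 h / Measured by: Eu-cAMP/anti-cAMP TR-FRET, emission 671 nm / Replicates: singlicate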
ABCB6 inh 2 = ABCB6 transporter inhibitors, primary screen, K562-ABCB6 cells, flow cytometry, MLPCN library; K562-ABCB6 porphyrin accumulation, 1 h; stronger effect = lower value; fluorescence ratio to DMSO, % at 10 µM; 360,000 tested, 0.19% active;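 active = fluorescence ratio to DMSO below 75%, the collection mean minus 3 SD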;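 note: signal is porphyrin accumulated inside mitochondria; 100% equals median channel fluorescence of DMSO control wells; lower ratio means ABCB6 inhibition with less porphyrin fluorescence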
Granule exo inh = LAMP-1 surface exposure blockers, TALL-104 cells – cell-based, flow cytometry, MLPCN library, primary screen | inhibition, % at 10 µM | AID 651702, 2012 | 360,000 tested, 0.66% active | TALL-104 LAMP-1 surface exposure; cells stimulated with thapsigargin and PMA;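 active = inhibition above about 55%, limit read from the data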
iPSC survival up = enhancers of single-cell hiPSC survival, primary screen, ATPlite luminescence | 100% = ROCK inhibitor wells, 0% = DMSO | survival enhancement, % at 20 µM | 360,000 tested, 0.044% active; in the data active = survival enhancement above about 18%;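 note: cells exposed to compounds for 16 hours before the ATP read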
MC4R ag barr = MC4R agonists recruiting beta-arrestin, primary screen, cell-based, luminescence, agonist arm of biased-ligand search. Melanocortin receptor 4 (Homo sapiens), P32245. U2OS MC4R beta-arrestin complementation; percent of melanotan II response, DMSO zero. activation, % at 8.9 µM. 360,000 tested, 0.98% active;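 active = activation above a per-plate cutoff, the mean activation of sample wells on that plate plus 3 SD, cut at about 8% in these data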
Tb MetRS inh = T. brucei MetRS inhibitors, primary screen, biochemical, luminescence; AID 624268, 2012; methionyl-tRNA synthetase (Trypanosoma brucei brucei); purified T. brucei MetRS, ATP depletion, Kinase-Glo luminescence; 360,000 tested, 0.4% active; inhibition, % at 11.9 µM;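 active = inhibition above a per-plate cutoff of the control wells' mean inhibition plus 3 SD, cut at about 5.5% in these data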;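 note: 0% = DMSO wells median and 100% = median of wells with control inhibitor compound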
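assay system = parasite MetRS enzyme | timing = 15 min preincubation, 2 h reaction, all 25 °C | evaluation = percent inhibition relative to median high and low control wells | medium = HEPES buffer containing pyrophosphatase, BSA, spermine, DTT | compound = single dose, 11.9 µM final nominal, 0.9% final DMSO | detection = Kinase-Glo luminescence, ATP depletion format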
MC4R barr conf = MC4R beta-arrestin agonists, retest, confirmation, cell-based, luminescence, U2OS. shares compounds with MC4R ag barr. U2OS MC4R beta-arrestin recruitment; scaled DMSO 0%, Melanotan II 100%. activation, % at 8.9 µM. 2,400 tested, 31% active;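 active = mean activation across replicates above the hit cutoff set in the earlier primary screen, cut at about 8% in these data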
MOR DOR agonist = agonists of MOR-DOR heterodimerization, counter-screen for MC4R biased agonist project, cell-based, luminescence; activation, % at 9.2 µM; shares compounds with MC4R ag barr; U2OS PathHunter beta-arrestin, beta-gal luminescence; percent of deltorphin B response, DMSO zero; 2,400 tested, 5.8% active;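 active = mean activation across replicates exceeds the hit threshold derived in the earlier primary screen, cut at about 18% in these data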;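 note: 100% = deltorphin B at 0.9 µM final and 0% = DMSO alone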
Target sequence (P35372 whole entry, looked up): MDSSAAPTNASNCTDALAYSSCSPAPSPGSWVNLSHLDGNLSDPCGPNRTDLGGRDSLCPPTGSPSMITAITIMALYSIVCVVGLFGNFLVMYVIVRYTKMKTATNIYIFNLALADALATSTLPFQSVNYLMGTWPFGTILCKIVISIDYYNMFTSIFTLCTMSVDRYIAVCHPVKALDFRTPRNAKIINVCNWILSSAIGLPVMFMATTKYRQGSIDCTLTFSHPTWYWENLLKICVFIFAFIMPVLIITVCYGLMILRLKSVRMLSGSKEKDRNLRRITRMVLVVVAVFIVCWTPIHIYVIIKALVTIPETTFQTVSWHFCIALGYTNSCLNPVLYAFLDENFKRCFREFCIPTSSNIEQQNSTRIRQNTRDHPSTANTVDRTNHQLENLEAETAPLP
Target sequence (P41143 whole entry, looked up): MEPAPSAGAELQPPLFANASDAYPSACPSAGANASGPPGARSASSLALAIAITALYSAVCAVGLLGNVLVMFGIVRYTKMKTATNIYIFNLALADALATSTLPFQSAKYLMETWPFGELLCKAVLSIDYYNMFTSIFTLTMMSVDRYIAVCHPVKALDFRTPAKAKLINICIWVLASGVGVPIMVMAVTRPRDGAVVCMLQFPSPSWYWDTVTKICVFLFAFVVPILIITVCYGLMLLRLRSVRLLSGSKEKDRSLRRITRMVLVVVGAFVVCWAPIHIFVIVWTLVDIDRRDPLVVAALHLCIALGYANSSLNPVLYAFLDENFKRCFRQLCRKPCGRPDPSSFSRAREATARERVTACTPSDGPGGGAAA
Active calls of the source: *; ? = inconclusive; / = no result shown.

SMILES	MC4R antagonist	ABCB6 inh 2	Granule exo inh	iPSC survival up	MC4R ag barr	Tb MetRS inh	MC4R barr conf	MOR DOR agonist
CC(=O)Nc1ccc(OC(F)(F)C(F)F)c(NC(C)=O)c1	10	98	-1	0	-1	0	/	/
O=C(Nc1cccc(Cl)c1)Nc1sccc1-c1nc2ccccc2s1	11	105	8	0	3	0	/	/
O=C(CSc1ncnc2c1oc1ccccc12)c1cccs1	21	111	8	-2	13*	-1	1	5
Cc1cc(Nc2ccc(F)c(F)c2)nc(-c2ccccc2O)n1	4	98	3	0	14*	0	4	5
CCOC(=O)/C(=N\Nc1ccccc1[N+](=O)[O-])c1csc(N)n1	-6	96	-1	3	1	0	/	/
Cc1ccc(-c2csc(NC(=S)NC(=O)c3cccs3)n2)cc1	19	100	-3	0	-1	0	/	/
COc1ccc(Br)cc1C1=CC(=O)C[C@H](c2ccc(F)cc2)C1	12	96	-1	-2	1	0	/	/
COc1ccc(OCC(=O)N/N=C/C(C)=C/c2ccco2)c(Br)c1	18	102	-3	0	19*	0	-1	8
C=CCn1c(SCC(=O)Nc2ccc(C(=O)OC(C)C)cc2)nnc1-c1cccs1	17	86	1	0	23*	-1	1	2
Cc1ccc(C(C)C)c(OCc2nnc(SCC(=O)Nc3ncc(C)s3)n2C)c1	-2	98	0	2	13*	0	6	7
O=S(=O)(Cc1ccc(Cl)cc1)NCc1ccc2c(c1)OCO2	0	99	-2	0	-1	0	/	/
O=C(O)c1cc2ccc3cccc4ccc(c1)c2c34	2	94	-8	-1	-2	0	/	/
O=C(Nc1ccccc1)Nc1sccc1-c1nc2ccccc2s1	26	106	1	-1	17*	1	5	5
CCOc1c(Cl)cc(CNc2ccc(S(N)(=O)=O)cc2)cc1OC	-3	94	-1	0	0	-1	/	/
CCn1c(SCC(=O)N2CCc3ccccc32)nnc1-c1ccco1	6	93	0	2	-1	0	/	/
Cc1ccc(Nc2cc(C)nc(-c3ccccc3O)n2)cc1	-13	91	3	3	0	-1	/	/
CCn1c(C)cc2c(c1=O)C(c1ccccc1)C(C(=O)OC)=C(N)O2 (stereo unspecified)	0	82	-2	-2	0	0	/	/
COc1ccc(NC(=O)c2ccc(F)c(F)c2)c2ccccc12	5	94	22	0	21*	0	-1	2
NC(=O)CC(NC(=O)c1ccc(Br)cc1)c1ccc(NCCc2ccc(F)cc2)c([N+](=O)[O-])c1 (stereo unspecified)	3	102	-7	-3	13*	0	-1	3
Fc1ccccc1CSCc1nc2ccccc2[nH]1	5	101	-4	0	-1	1	/	/
S=c1[nH]c(-c2ccc(Br)cc2)cn1CCc1ccccc1	4	93	-2	-1	19*	0	-1	5
C=CCN1C(=O)/C(=C2/Sc3ccc(OC)cc3N2C)SC1=Nc1ccccc1	1	100	11	0	-3	0	/	/
O=S(=O)(/N=C(/Nc1cccc2ccccc12)c1ccccc1)c1ccc(F)cc1	5	101	-1	0	-1	0	/	/
Cc1ccc(NC(C(=O)c2ccccc2)c2ccccc2)cc1 (stereo unspecified)	5	101	14	-3	0	0	/	/
O=C(NC(=S)Nc1nc(-c2ccccc2)cs1)c1cccs1	12	99	6	2	11*	0	0	1
SMILES	MC4R antagonist	ABCB6 inh 2	Granule exo inh	iPSC survival up	MC4R ag barr	Tb MetRS inh	MC4R barr conf	MOR DOR agonist
COc1ccc(C(=O)c2coc3c2C(=O)C(=O)c2ccccc2-3)cc1	-3	98	98*	0	17*	1	4	6
CCc1cc(SC#N)cc(CC)c1NC(=O)CCl	-23	107	4	-1	0	-1	/	/
O=C(NCC(c1ccco1)N1CCc2ccccc21)C(=O)Nc1ccccc1F (stereo unspecified)	1	98	-5	0	-2	0	/	/
CCCCCCOc1ccc(N2C(=O)CC(S/C(N)=N/N=C(\C)c3cccs3)C2=O)cc1 (stereo unspecified)	12	97	2	0	21*	0	15*	2
Cc1ccc(Nc2nc(N)nc(CCl)n2)cc1	9	98	51	-1	14*	-1	17*	18*
CCOC(=O)CCS(=O)(=O)c1ccc(-c2ccc(S(=O)(=O)CCC(=O)OCC)cc2)cc1	16	100	0	1	1	0	/	/
CCn1c(SCC(=O)NC2CC2)nnc1-c1cccc(OC)c1	3	?	4	0	-1	0	/	/
O=S(=O)(N(Cc1ccccc1)[C@H](CO)Cc1ccccc1)N(Cc1ccccc1)[C@H](CO)Cc1ccccc1	14	100	0	4	28*	0	7	6
CCN1CCN(CCNC(=O)c2ccc(/C=C3\Sc4ccccc4N(Cc4ccccc4F)C3=O)cc2)CC1	1	98	72*	1	12*	0	17*	3
COc1ccc(NC(=S)N/N=C/c2cccn2Cc2ccc(F)cc2)cc1	13	101	-1	0	10*	0	-1	5
CCOc1ccc(NC(=S)N2CCC(NC(=O)C3CCCCC3)CC2)cc1	3	94	-7	0	-1	1	/	/
Cc1ccc(Cn2cccc2/C=N/NC(=S)Nc2ccc(C)cc2)cc1	9	92	-2	0	21*	-1	8.8*	6
